Experimental data: ChEMBL document CHEMBL3272090, “A new type of anticonvulsant: 1-aryl-3-oxotetrahydroisoquinolines” (J Med Chem, 1977)
The source made the active and inactive calls.

Tests used:
Mus musculus [1] = assay: Anticonvulsant activity in po dosed mouse assessed as protection against maximal electroshock-induced seizures pretreated for 3 hrs; assay type: functional
Summary of the method: (§1)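 Mice given compound perorally as a Tween suspension 3 h before maximal electroshock seizure testing (Swinyard method). Median effective dose with 95% confidence limits by Litchfield–Wilcoxon; doses up to 300 mg/kg examined.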

Mus musculus [2] = assay: Anticonvulsant activity in mouse assessed as protection against pentylenetetrazole-induced convulsion at 300 mg/kg, po pretreated for 3 hrs; assay type: functional, organism-based; set-up: dose 300 mg/kg
Summary of the method: (§2)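 Peroral dosing in mice as Tween suspension, 3 h before pentylenetetrazole threshold test (Orloff method). Activity taken as a rise in threshold PTZ dose of at least 50% versus saline-pretreated controls.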

[3] = Protective index, ratio of ED50 for neurotoxicity in po dosed mouse by rotarod test to ED50 for anticonvulsant activity in po dosed mouse assessed as protection against maximal electroshock-induced seizures; assay type: toxicity, organism-based; conditions: in vivo, read-out: Ratio ED50
Summary of the method: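 Index calculated as rotarod ED50 divided by MES ED50, both from mice dosed perorally in Tween suspension 3 h before testing.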

[4] = Acute toxicity in po dosed mouse assessed as mortality after 24 hrs; assay type: organism-based; conditions: in vivo
Mus musculus [5] = assay: Neurotoxicity in po dosed mouse by rotarod test; assay type: toxicity, organism-based; conditions: in vivo
Summary of the method: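 Mice dosed perorally with Tween suspension 3 h before rotarod testing for neurotoxicity. Median effective dose with 95% confidence limits by Litchfield–Wilcoxon method.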

Mus musculus [6] = assay: Anticonvulsant activity in mouse assessed as protection against maximal electroshock-induced seizures at 300 mg/kg, po pretreated for 3 hrs; assay type: functional, organism-based; set-up: dose 300 mg/kg; summary of the method: as §1
Mus musculus [7] = assay: Anticonvulsant activity in po dosed mouse assessed as protection against pentylenetetrazole-induced convulsion pretreated for 3 hrs; assay type: functional; summary of the method: as §2

SMILES	ED50 (Mus musculus [1])	Activity (Mus musculus [2])	selectivity ratio [3]	LD50 at 24 h [4]	ED50 (Mus musculus [5])	Activity (Mus musculus [6])	ED50 (Mus musculus [7])
O=C1Cc2ccccc2C(c2ccc(NC(=O)NCc3ccccc3)cc2)N1 (configuration not stated)	275 mg/kg	inactive	> 7	> 2000 mg/kg	> 2000 mg/kg	–	–
CCCNCC(=O)Nc1ccc(C2NC(=O)C(C(C)C)c3ccccc32)cc1 (configuration not stated)	19.6 mg/kg	inactive	2.5	600 mg/kg	50 mg/kg	–	–
O=C1Cc2ccccc2C(c2ccccc2)N1 (configuration not stated)	105 mg/kg	inactive	7	1060 mg/kg	730 mg/kg	–	–
O=C(CN1CCCCC1)Nc1ccc(C2NC(=O)Cc3ccccc32)cc1 (configuration not stated)	–	–	–	> 2000 mg/kg	> 2000 mg/kg	inactive	300 mg/kg
CCCNCC(=O)Nc1ccc(C2NC(=O)Cc3ccccc32)cc1 (configuration not stated)	20.6 mg/kg	–	24	2000 mg/kg	490 mg/kg	–	–
CC1(C)C(=O)NC(c2ccc(NC(=O)CN3CCOCC3)cc2)c2ccccc21 (configuration not stated)	78 mg/kg	–	> 20	2000 mg/kg	> 1600 mg/kg	–	300 mg/kg
CCNCC(=O)Nc1ccc(C2NC(=O)Cc3ccccc32)cc1 (configuration not stated)	–	–	51	> 1600 mg/kg	520 mg/kg	–	–
CC(C)NCC(=O)Nc1ccc(C2NC(=O)C(C)(C)c3ccccc32)cc1 (configuration not stated)	–	–	59	> 2000 mg/kg	1600 mg/kg	–	100 mg/kg
Cl.Nc1ccc(C2NC(=O)Cc3ccccc32)cc1 (configuration not stated)	19 mg/kg	–	5	795 mg/kg	95 mg/kg	–	50 mg/kg
Nc1ccc(Cl)c(C2NC(=O)Cc3ccccc32)c1Cl (configuration not stated)	–	inactive	–	> 1000 mg/kg	> 1000 mg/kg	inactive	–
O=C1NC(=O)C(c2ccccc2)(c2ccccc2)N1 [PHENYTOIN]	5.2 mg/kg	–	15	> 1000 mg/kg	79.5 mg/kg	–	26 mg/kg
CNCC(=O)Nc1ccc(C2NC(=O)C(C)(C)c3ccccc32)cc1 (configuration not stated)	–	inactive	24	> 2000 mg/kg	600 mg/kg	–	–
CCCCNCC(=O)Nc1ccc(C2NC(=O)C(C)(C)c3ccccc32)cc1 (configuration not stated)	23.5 mg/kg	inactive	14	> 2000 mg/kg	335 mg/kg	–	–
CC1(C)C(=O)NC(c2ccc(NC(=O)CN)cc2)c2ccccc21 (configuration not stated)	32.5 mg/kg	inactive	13	> 1000 mg/kg	420 mg/kg	–	–
CC1(C)C(=O)NC(c2ccc(N)cc2)c2ccccc21 (configuration not stated)	20 mg/kg	–	12	> 1600 mg/kg	240 mg/kg	–	100 mg/kg
CC(C)C1C(=O)NC(c2ccc(N)cc2)c2ccccc21 (configuration not stated)	20 mg/kg	–	18	> 1600 mg/kg	358 mg/kg	–	20 mg/kg

SMILES	ED50 (Mus musculus [1])	Activity (Mus musculus [2])	selectivity ratio [3]	LD50 at 24 h [4]	ED50 (Mus musculus [5])	Activity (Mus musculus [6])	ED50 (Mus musculus [7])
CC1(C)C(=O)NC(c2ccccc2N)c2ccccc21 (configuration not stated)	110 mg/kg	–	> 9	> 1000 mg/kg	> 1000 mg/kg	–	–
CCNCC(=O)Nc1ccc(C2NC(=O)C(C)(C)c3ccccc32)cc1 (configuration not stated)	–	–	–	> 2000 mg/kg	760 mg/kg	inactive	–
CCN(CC)CC(=O)Nc1ccc(C2NC(=O)C(C)(C)c3ccccc32)cc1 (configuration not stated)	90 mg/kg	inactive	15	1600 mg/kg	1300 mg/kg	–	–
Cc1ccc2c(c1)C(c1ccc(N)cc1)NC(=O)C2(C)C (configuration not stated)	70 mg/kg	–	15	> 1600 mg/kg	1030 mg/kg	–	300 mg/kg
O=C(CCCN1CCCC1)Nc1ccc(C2NC(=O)Cc3ccccc32)cc1 (configuration not stated)	215 mg/kg	inactive	> 9	> 2000 mg/kg	> 2000 mg/kg	–	–
O=C(CN1CCOCC1)Nc1ccc(C2NC(=O)Cc3ccccc32)cc1 (configuration not stated)	55 mg/kg	inactive	> 29	> 1600 mg/kg	> 1600 mg/kg	–	–
CC(C)C1C(=O)NC(c2ccc(NC(=O)CCCN3CCCC3)cc2)c2ccccc21 (configuration not stated)	–	inactive	–	> 1000 mg/kg	86 mg/kg	inactive	–
CCCNCC(=O)Nc1ccc(C2NC(=O)C(C)c3ccccc32)cc1 (configuration not stated)	–	–	15	> 1600 mg/kg	340 mg/kg	–	100 mg/kg
CC1C(=O)NC(c2ccc(N)cc2)c2ccccc21 (configuration not stated)	26 mg/kg	–	10	> 2000 mg/kg	250 mg/kg	–	100 mg/kg
CCCNCC(=O)Nc1ccccc1C1NC(=O)Cc2ccccc21 (configuration not stated)	180 mg/kg	–	> 11	> 2000 mg/kg	> 2000 mg/kg	–	300 mg/kg
Nc1ccccc1C1NC(=O)Cc2ccccc21 (configuration not stated)	140 mg/kg	inactive	7	> 2000 mg/kg	940 mg/kg	–	–
CC1(C)C(=O)NC(c2ccc(NC(=O)CN3CCCCC3)cc2)c2ccccc21 (configuration not stated)	62 mg/kg	inactive	> 36	> 2000 mg/kg	> 2000 mg/kg	–	–
CNCC(=O)Nc1ccc(C2NC(=O)Cc3ccccc32)cc1 (configuration not stated)	–	–	12	600 mg/kg	270 mg/kg	–	–
CC(C)NCC(=O)Nc1ccc(C2NC(=O)Cc3ccccc32)cc1 (configuration not stated)	–	–	26	> 1000 mg/kg	270 mg/kg	–	–
CCCNCC(=O)Nc1ccc(C2NC(=O)C(C)(C)c3ccccc32)cc1 (configuration not stated)	–	–	14	> 1600 mg/kg	435 mg/kg	–	–
CCCCN(CCCC)CC(=O)Nc1ccc(C2NC(=O)C(C)(C)c3ccccc32)cc1 (configuration not stated)	62 mg/kg	inactive	10	> 2000 mg/kg	600 mg/kg	–	–
